Source: ChEMBL document CHEMBL1121744, “Synthesis and antihypertensive activity of a series of 8-substituted 1-oxa-3,8-diazaspiro[4.5]decan-2-ones” (J Med Chem, 1981)

How the values were obtained:
Rattus norvegicus [1] = assay: Percentage fall in systolic blood pressure in spontaneously hypertensive rats after 3 h following 50 mg/kg p.o.; format: functional, Artery; conditions: route oral
Summary of the method: (§1)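 Male Okamoto-Aoki SHR, trained, in groups of four matched for mean systolic pressure; one group per run received water vehicle. Oral dosing in water (0.1 mL per 10 g) on two consecutive mornings. After the day-2 dose, rats were restrained at 30.0 ± 1.0 °C. Systolic pressure was read by tail cuff (inflated to 300 mmHg, first pulse) at 1–4 h. % fall is versus the untreated control group, by 1-tail t test (p ≤ 0.05).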

Rattus norvegicus [2] = assay: Antihypertensive activity as percentage fall in systolic blood pressure in spontaneously hypertensive rats after a period of 1 hr for a dose of 50 mg/kg; format: functional, Artery; summary of the method: as §1
[3] = Distribution coefficient between 1-Octanol and phosphate buffer at pH7.4; format: physicochemical; conditions: 1-octanol/phosphate buffer, pH 7.4
Summary of the method: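 Octanol/buffer distribution measured at pH 7.4 in phosphate with sodium chloride. Either HPLC (0.004 M) or shake flask.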

Canis familiaris = assay: Percent inhibition of the pressor responses to 7.5 ug/kg iv phenylephrine in pentobarbital-anesthetized dogs for a dose of 1 mg/kg; format: functional; conditions: Canis lupus familiaris
Summary of the method: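 Pentobarbital-anesthetized dogs (35 mg/kg iv) with femoral arterial pressure recording. Epinephrine (1 μg/kg), norepinephrine (0.75 μg/kg) and phenylephrine (7.5 μg/kg) iv challenges were given about every 10 min before and after rising iv test doses, which were spaced 90 min apart. Value is % inhibition of the pressor response.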

Rattus norvegicus [4] = assay: Antihypertensive activity as percentage fall in systolic blood pressure in spontaneously hypertensive rats after a period of 4 hr for a dose of 50 mg/kg po; format: functional, Artery; summary of the method: as §1
[5] = biological target: T1, Adrenergic receptor alpha-2 (Rattus norvegicus, UniProt P22086+P19328+P22909); assay: Antagonistic potency of compound for Alpha-2 adrenergic receptor; format: functional
T1 sequence (P22086 whole entry): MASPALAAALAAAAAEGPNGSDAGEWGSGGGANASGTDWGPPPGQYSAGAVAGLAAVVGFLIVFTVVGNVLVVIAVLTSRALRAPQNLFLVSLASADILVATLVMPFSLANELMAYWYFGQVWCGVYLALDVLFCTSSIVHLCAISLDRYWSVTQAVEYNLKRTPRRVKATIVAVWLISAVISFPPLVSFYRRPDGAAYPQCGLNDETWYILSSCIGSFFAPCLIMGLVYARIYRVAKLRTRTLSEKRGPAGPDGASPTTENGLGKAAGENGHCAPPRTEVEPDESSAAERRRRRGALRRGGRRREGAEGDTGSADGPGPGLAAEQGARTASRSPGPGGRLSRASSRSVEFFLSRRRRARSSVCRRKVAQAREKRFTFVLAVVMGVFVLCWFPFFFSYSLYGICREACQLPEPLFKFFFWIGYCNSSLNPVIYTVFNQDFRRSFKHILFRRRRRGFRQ
T1 sequence (P19328 whole entry): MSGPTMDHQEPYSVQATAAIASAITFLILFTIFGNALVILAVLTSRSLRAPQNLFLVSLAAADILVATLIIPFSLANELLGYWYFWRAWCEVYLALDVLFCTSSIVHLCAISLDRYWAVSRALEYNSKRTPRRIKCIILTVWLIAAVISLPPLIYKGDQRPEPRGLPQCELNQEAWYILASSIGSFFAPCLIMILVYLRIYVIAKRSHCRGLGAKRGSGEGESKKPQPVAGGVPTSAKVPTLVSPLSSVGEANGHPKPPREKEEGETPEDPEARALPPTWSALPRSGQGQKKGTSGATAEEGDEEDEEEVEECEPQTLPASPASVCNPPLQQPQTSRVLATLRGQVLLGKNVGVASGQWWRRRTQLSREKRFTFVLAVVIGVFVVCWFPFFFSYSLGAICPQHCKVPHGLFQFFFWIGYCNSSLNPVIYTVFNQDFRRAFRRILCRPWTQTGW
T1 sequence (P22909 whole entry): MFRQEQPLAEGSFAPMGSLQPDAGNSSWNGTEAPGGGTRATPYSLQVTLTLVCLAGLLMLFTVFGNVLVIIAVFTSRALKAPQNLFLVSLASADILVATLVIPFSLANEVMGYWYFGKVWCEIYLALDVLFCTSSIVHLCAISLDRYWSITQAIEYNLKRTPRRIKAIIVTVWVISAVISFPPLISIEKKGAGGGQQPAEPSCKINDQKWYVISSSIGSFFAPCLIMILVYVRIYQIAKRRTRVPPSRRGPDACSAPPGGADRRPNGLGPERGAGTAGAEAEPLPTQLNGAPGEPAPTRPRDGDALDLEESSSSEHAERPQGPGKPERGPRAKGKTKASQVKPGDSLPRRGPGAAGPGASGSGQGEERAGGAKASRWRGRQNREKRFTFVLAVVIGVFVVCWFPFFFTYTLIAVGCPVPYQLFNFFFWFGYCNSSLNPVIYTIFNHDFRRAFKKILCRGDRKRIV

Rattus norvegicus [6] = assay: Percentage fall in systolic blood pressure in spontaneously hypertensive rats after 2 hr following 50 mg/kg p.o.; format: functional, Artery; conditions: route oral; summary of the method: as §1

Row | Structure (SMILES) | Decrease in blood pressure (Rattus norvegicus [1]) | Decrease in blood pressure (Rattus norvegicus [2]) | logD [3] | inhibition in vivo at 1 mg/kg (Canis familiaris) | Decrease in blood pressure (Rattus norvegicus [4]) | pA2 [5] | Decrease in blood pressure (Rattus norvegicus [6])
1 | CN1CC2(CCN(CC(O)C3COc4ccccc4O3)CC2)OC1=O (centres undefined) | 14% | 28% | 1.43 | 44% | 16% | 6.4 | 31%
2 | O=C1NCC2(CCN(CCc3c[nH]c4ccccc34)CC2)O1 | 7% | 16% | 1.45 | 84% | 8% | < 5 | 10%
